# Jurkat tox 60K: cytotoxicity toward Jurkat T cells, primary screen, cytotoxicity control, cell-based, Jurkat E6.1, 60K MLSMR library; inhibition, % at 4 µM; Jurkat E6.1 viability, ATP luminescence, 48 h; AID 463, 2006; actives 1.2% (n = 56,000);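 active = inhibition above the mean inhibition of all tested compounds plus 3 SD, cut at about 28% in these data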
# HUVEC prolif 384: inhibitors of HUVEC proliferation, primary screen, cell-based, 384-well; CellTiter-Glo luminescence, 72 h; hits give low values; AID 648, 2007; viability, % at 10 µM (by protocol); actives 1.1% (n = 86,000);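 active = viability at or below 30%; inactive = viability above 30%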
# Fibroblast inh: antiproliferative effect on LL 47 fibroblasts – human, LL 47 cells, CellTiter-Glo luminescence, primary screen; AID 719, 2007; actives 1.1% (n = 85,000); viability, % at 10 µM; LL 47 human lung fibroblast viability, ATP luminescence; hits give low values;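 active = viability at or below 50% in the single dose screen; inactive = viability above 50%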;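 also: compound exposure lasted 72 h before the ATP readout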
#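 Signal: luminescent ATP detection, CellTiter-Glo; assay system: LL 47 human lung fibroblasts; input: 1,150 cells/well; incubation: overnight cell rest, 72 h compound treatment at 37 °C; measure: % viability versus median cells-only luminescence; medium: IMEM growth medium with 15% fetal bovine serum; dosing: compound addition at 0.1% DMSO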
# Ecoli tolC: growth inhibitors of E. coli tolC mutant, primary screen, strain BW25113 ΔtolC::kan, 384-well. OD615. growth inhibition, % at 10 µM (by protocol). actives 2.2% (n = 65,000). AID 573, 2007;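 active = growth inhibition at or above a cutoff equal to the mean over every tested compound plus 3 SD, cut at about 60% in these data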;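 also: growth measured after 20 h incubation at 37 °C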
#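 Test system: E. coli BW25113 ΔtolC::kan bacteria; incubation: 37 °C, 20 h exposure; medium: LB broth supplemented with 50 µg/mL kanamycin; read-out basis: percent growth inhibition; signal: A615 absorbance measurement; compound: 10 µM final, single dose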
# Ecoli WT expand: growth inhibitors of wild-type E. coli, primary screen, strain BW25113, expanded library, OD600. OD600 absorbance. growth inhibition, % at 100 µM. actives 0.15% (n = 98,000);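 active = growth inhibition above about 50% at one test dose, limit read from the data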;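 also: growth measured after 20 h incubation at 37 °C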
# H69AR growth 86K: proliferation blockers of H69AR lung cancer cells, primary screen, cell-based, human, 86K library; H69AR lung tumor viability, ATP luminescence, 72 h; hits give low values; viability, % at 10 µM; actives 6% (n = 85,000);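 active = viability at or below 40%; inactive = viability above 40%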;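 also: multidrug resistant small cell line overexpressing MRP-1 efflux transporter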
# Hits are given with their value; – = inactive; · = no result given. This is a sample that favours compounds with a hit; in the whole collection about 6.4% have one here.
SMILES,Jurkat tox 60K,HUVEC prolif 384,Fibroblast inh,Ecoli tolC,Ecoli WT expand,H69AR growth 86K
CCC(=O)N1c2ccc(S(=O)(=O)CCC(=O)N3CCn4c3nc3ccccc34)cc2CC1C (stereo not drawn),–,–,44,–,–,1.9
CCOC(=O)C1=C(O)/C(=C\c2ccc(CNC(=O)C(=O)Nc3ccccc3)o2)N=C1C,·,–,–,·,–,35.9
CCCc1sc(N/N=C/c2ccccn2)nc1-c1ccc(F)cc1,·,15,19,·,·,13
CC1CCc2c(sc(NC(=O)C(=O)NCc3ccco3)c2C#N)C1 (stereo not drawn),·,–,–,·,–,–
Cc1cc(=O)[nH]c2ccc(Cl)cc12,·,24,–,·,–,–
Cc1cc(C)nc(Nc2n[nH]c(COc3cccc4ccccc34)n2)n1,·,–,–,·,–,38
COc1ccc(Cl)cc1S(=O)(=O)n1cnc2ccccc21,53,–,–,–,–,17
CCN(CC(=O)Nc1ccc2c(c1)OCCO2)S(=O)(=O)c1ccc(C)cc1,·,–,–,·,–,–
Cc1cc(NC(=O)c2ccc3c(c2)C(=O)N(C)C3=O)no1,·,–,–,·,–,–
O=S(=O)(c1ccc2c(c1)nc(COc1ccc(Cl)cc1)n2CC1CCCO1)N1CCOCC1 (stereo not drawn),–,–,5.7,–,–,5.8
COc1cc(S(=O)(=O)N2CCN=C2c2ccccc2)ccc1F,–,–,–,–,–,23
COc1ccc(NC(=O)c2cccc(Cn3cc(Br)cn3)c2)cn1,–,–,–,–,–,–
O=C(CC12CCC(CC1)C2)NCc1ccc2c(c1)OCO2,·,–,–,·,·,–
Cc1nnc(NC(=O)CSc2nc3ccccc3o2)s1,·,–,–,·,·,–
COc1cccc(N2C(N)=NC(N)=NC2(C)C)c1,66,–,–,–,–,–
O=C(NCc1cccnc1)NC1(C(F)(F)F)Oc2ccccc2O1,·,–,–,–,–,28
CC(C)(C)CC(=O)NC(=S)N1CCCCCC1,·,·,·,·,–,·
Cc1ccccc1N1CCN(C(=O)c2ccccc2NC(=O)C2CC=CCC2C(=O)O)CC1 (stereo not drawn),·,·,·,·,–,·
CCCN(CCC)S(=O)(=O)c1ccc(C(=O)Nc2nnc(-c3cc(OC)cc(OC)c3)o2)cc1,–,–,–,98,–,16
COc1ccc(/C=N/N2CCN(c3ccccc3OC)CC2)cc1OC,·,·,·,·,–,·
CCOC(=O)c1ccc(NC(=O)CSc2nnc(-c3cccs3)n2CC)cc1,–,–,–,–,–,–
O=C(CCC1N=C2c3ccccc3N=C(SCc3ccc(F)cc3)N2C1=O)NCc1ccco1 (stereo not drawn),–,–,–,–,–,–
COc1cccc(-c2nn(-c3ccccc3)cc2C(=O)n2nnc3ccccc32)c1,·,–,–,·,–,19
Oc1oc(-c2ccccc2)nc1C=Nc1cccc2ccccc12,·,–,–,·,–,20.4
Cc1c(C(=O)Nc2ccc(Cl)cn2)oc2ccccc12,–,–,–,–,–,–
SMILES,Jurkat tox 60K,HUVEC prolif 384,Fibroblast inh,Ecoli tolC,Ecoli WT expand,H69AR growth 86K
O=C(CSc1nnc(-c2ccccc2O)o1)Oc1ccc(OCc2ccccc2)cc1,–,–,–,–,–,27
Cc1ccc(Cl)cc1NC(=O)Cn1cccc1,–,–,–,–,–,–
COc1cc(C(=O)N2CCCN(c3nc4cc(C)ccc4cc3C#N)CC2)cc(OC)c1OC,–,–,–,–,·,9.8
Cc1ccc2c(c1)c1c(n2CC(O)Cn2c(C)nc3ccccc32)CCCC1 (stereo not drawn),·,11,–,·,–,1.5
Cc1ccc(Oc2ccc(S(=O)(=O)N3CCOCC3)cc2C(N)=O)c(-n2nc3ccccc3n2)c1,87,–,–,–,–,31
CC(=O)Nc1ccc(S(=O)(=O)N2CCC(c3nc4ccc(C)cc4[nH]3)CC2)cc1,·,–,–,–,–,–
COc1ccc(-c2c(C)nn3c(N4CCN(Cc5ccccc5)CC4)cc(C)nc23)cc1OC,–,–,–,–,–,16.6
COCCNC(=O)c1cc2c(-c3ccc(Cl)cc3)nn(C)c2s1,–,–,–,–,–,–

# Assay outcomes from PubChem BioAssay.
